The source made the active and inactive calls. No cut-off for these calls is given here.
Assays:
[1] = target: T1, 5-hydroxytryptamine receptor 1A (Rattus norvegicus) (UniProt P19327); assay: Displacement of [3H]8-OH-DPAT from 5HT1A receptor in rat frontal cortex membrane at 10 nM; type: cell membranes
T1 sequence (whole entry): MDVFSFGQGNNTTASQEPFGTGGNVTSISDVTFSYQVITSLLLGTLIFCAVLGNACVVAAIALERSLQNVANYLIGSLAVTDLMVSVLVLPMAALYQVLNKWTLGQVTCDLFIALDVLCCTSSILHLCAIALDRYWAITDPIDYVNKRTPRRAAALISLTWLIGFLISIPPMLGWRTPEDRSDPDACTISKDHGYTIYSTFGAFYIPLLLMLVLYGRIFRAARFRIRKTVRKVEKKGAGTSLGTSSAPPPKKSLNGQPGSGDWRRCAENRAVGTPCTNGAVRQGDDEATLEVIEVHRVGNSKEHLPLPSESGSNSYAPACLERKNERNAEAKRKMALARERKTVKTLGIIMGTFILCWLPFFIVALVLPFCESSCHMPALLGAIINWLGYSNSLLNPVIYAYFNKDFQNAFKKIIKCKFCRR
How it was run: (§1)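 Rat tissue homogenized in 50 mM Tris-HCl pH 7.7, washed by repeated 40000g spins with a 10 min 37 °C incubation. Buffer: Tris-HCl, 6.66 mM CaCl2, 16.66 µM pargyline, 0.166% ascorbate. Labelled with 1.5 nM [3H]8-OH-DPAT, 45 min at 25 °C; nonspecific with 10 µM 5-HT. GF/B filtration, then scintillation counting; percent inhibition.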

[2] = target: T2, 5-hydroxytryptamine receptor 7 (Homo sapiens, UniProt P34969); assay: Displacement of [3H]LSD from human recombinant 5HT7 receptor expressed in CHO cells; type: cell-based
T2 sequence (P34969 whole entry): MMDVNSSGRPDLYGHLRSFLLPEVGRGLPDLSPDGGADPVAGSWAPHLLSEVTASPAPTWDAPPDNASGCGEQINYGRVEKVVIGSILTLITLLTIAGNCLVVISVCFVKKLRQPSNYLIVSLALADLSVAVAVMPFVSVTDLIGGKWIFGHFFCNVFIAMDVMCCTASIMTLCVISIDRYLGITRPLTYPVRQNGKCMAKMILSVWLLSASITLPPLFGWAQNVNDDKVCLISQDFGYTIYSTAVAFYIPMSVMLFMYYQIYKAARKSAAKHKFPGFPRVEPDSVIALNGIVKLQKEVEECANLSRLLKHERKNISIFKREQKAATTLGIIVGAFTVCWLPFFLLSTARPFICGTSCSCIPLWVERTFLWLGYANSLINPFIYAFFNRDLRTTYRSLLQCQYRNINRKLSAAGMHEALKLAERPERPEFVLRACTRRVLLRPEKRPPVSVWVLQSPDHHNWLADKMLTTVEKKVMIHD
How it was run: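 Cloned human 5-HT7 receptor from CHO cells, labelled with [3H]LSD; nonspecific binding with 25 µM clozapine. Stopped by filtration on PEI-soaked GF/C filters, then scintillation counting. Ki from two displacement curves of nine concentrations each, run in triplicate.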

[3] = test system: Rattus norvegicus; assay: Anxiolytic activity in ip dosed Wistar rat assessed as number of punished licks for 5 mins by conflict drinking test; type: functional; conditions: read-out: MED
How it was run: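 Modified Vogel test in male Wistar rats, 160–180 g, water-deprived 48 h and fasted 24 h. Dosed ip 30 min before test. After a 30 s free-drinking period, 600 µA, 0.6 s shocks came through the spout every 20 licks over 5 min. Punished licks counted; minimal effective dose reported.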

[4] = target: T1, 5-hydroxytryptamine receptor 1A (Rattus norvegicus); assay: Displacement of [3H]8-OH-DPAT from 5HT1A receptor in rat frontal cortex membrane at 0.1 uM; type: cell membranes; how it was run: as §1
[5] = target: T2, 5-hydroxytryptamine receptor 7; assay: Antagonist activity at human 5HT7A receptor expressed in CHO cells assessed as inhibition of […]-induced cAMP elevation at 1 uM; type: functional, cell-based; parameters: scale not given: the % may be the effect or the level left
How it was run: (§2)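 CHO cells stably expressing human 5-HT7A, cultured in F12:DMEM with 5% FCS, seeded 24 h ahead. Compounds from 1 mM DMSO stock (final DMSO 0.1%) preincubated 10 min, then 20 min with 10 nM 5-CT at 37 °C. Cells lysed, cAMP by EIA, normalized to BCA protein. The 5-CT-induced level is taken as 100%; six independent experiments.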

[6] = test system: Mus musculus; assay: Anxiolytic activity in ip dosed NMRI mouse assessed as behavioral activity for 5 mins by light dark assay; type: functional; conditions: read-out: MED
How it was run: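 Male NMRI mice, 25–33 g, kept in a dark room and dosed ip 30 min before test, then placed in the centre of the lit area. Over 5 min, time in each area, transitions, and horizontal and vertical activity were recorded. Minimal effective dose by one-way ANOVA with Duncan's test.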

[7] = target: T2, 5-hydroxytryptamine receptor 7; assay: Antagonist activity at human 5HT7A receptor expressed in CHO cells assessed as inhibition of […]-induced cAMP elevation at 10 nM administered before […] challenge; type: functional, cell-based; parameters: scale not given: the % may be the effect or the level left; how it was run: as §2
[8] = species on record: Rattus norvegicus; assay: Metabolic stability in rat; type: ADME, organism-based; conditions: in vitro

| Activity [1] [%] | Ki ([2]; read-out: Ki) [nM] | Activity [4] [%] | Activity [5] [%] | Activity [7] | Stability [8] [%] | Ki ([2]; read-out: Log Ki (converted)) [nM] | Compound | minimal effective dose [3] [mg/kg] | minimal effective dose [6] [mg/kg] |
| --- | --- | --- | --- | --- | --- | --- | --- | --- | --- |
| 0 | 1.24 | 11 |  |  |  |  | CCC1(CCCCCN2CCN(c3ccc(Cl)cc3)CC2)C(=O)Nc2ccccc21 (centres undefined) | > 20 |  |
|  |  | 0 | > 95 |  |  |  | CCC1(CCCCN2CCC(C)CC2)C(=O)Nc2ccccc21 (centres undefined) |  |  |
| 6 | 2.07 | 26 |  |  |  |  | CCC1(CCCCN2CCN(c3ccccc3)CC2)C(=O)Nc2ccccc21 (centres undefined) | 10 |  |
|  | 9.46 | 7 |  |  |  |  | CCC1(CCCCN2CCN(c3cccc(Cl)c3)CC2)C(=O)Nc2c(Cl)cc(Cl)cc21 (centres undefined) | > 20 |  |
| 0 | 0.63 | 11 |  |  |  |  | CCC1(CCCCN2CCN(c3ccc(Cl)c(Cl)c3)CC2)C(=O)Nc2ccccc21 (centres undefined) | > 20 |  |
| 6 | 2.55 | 33 |  |  |  |  | CCC1(CCCCN2CCN(c3cccc(OC)c3)CC2)C(=O)Nc2ccccc21 (centres undefined) | > 20 |  |
|  | 1.8 | 12 | > 95 | inactive |  |  | CC(C)CC1(CCCCN2CCN(c3cccc(Cl)c3)CC2)C(=O)Nc2ccccc21 (centres undefined) | 10 | > 10 |
| 2 | 0.38 | 11 |  |  | 9 |  | CCC1(CCCCN2CCN(c3ccc(Cl)cc3)CC2)C(=O)Nc2ccccc21 (centres undefined) | 10 | > 10 |
|  | 9.07 | 16 |  |  |  |  | CCC1(CCCCN2CCN(c3cccc(Cl)c3)CC2)C(=O)Nc2cc(F)c(Cl)cc21 (centres undefined) | 20 |  |
| 12 | 0.43 | 10 |  |  |  |  | CCC1(CCCCN2CCN(c3ccc(F)cc3)CC2)C(=O)Nc2ccccc21 (centres undefined) | 10 | < 1 |
|  | 3.72 | 0 |  |  |  |  | CCC1(CCCCN2CCN(c3ccc(Cl)cc3)CC2)C(=O)Nc2ccc(Cl)cc21 (centres undefined) | > 20 |  |
|  | 2.81 | 9 |  |  |  |  | CCC1(CCCCN2CCN(c3ccc(Cl)cc3)CC2)C(=O)Nc2ccc(F)cc21 (centres undefined) | > 20 | > 10 |
| 11 | 0.41 | 42 | > 95 | 40% | 4 |  | CCC1(CCCCN2CCN(c3cccc(Cl)c3)CC2)C(=O)Nc2ccccc21 (centres undefined) | > 20 | > 10 |
| 9 | 5.11 | 51 |  |  |  |  | CCC1(CCCCN2CCN(c3ccccc3Cl)CC2)C(=O)Nc2ccccc21 (centres undefined) | > 20 |  |
|  |  |  | > 95 | 80% |  |  | CC1CCN(CC[C@H]2CCCN2S(=O)(=O)c2cccc(O)c2)CC1 |  |  |
|  | 1.5 | 7 |  |  |  |  | CCC1(CCCCN2CCN(c3ccc(F)cc3)CC2)C(=O)Nc2ccc(F)cc21 (centres undefined) | > 20 |  |
|  | 4.31 | 29 |  |  |  |  | CCC1(CCCCN2CCc3sccc3C2)C(=O)Nc2ccccc21 (centres undefined) | > 20 | > 10 |
| 57 | 21 | 91 |  |  |  |  | CCC1(CCCN2CCN(c3cccc(Cl)c3)CC2)C(=O)Nc2ccccc21 (centres undefined) | > 20 | 3 |
|  | 6.99 | 0 |  |  |  |  | CCC1(CCCCN2CCN(c3ccc(Cl)cc3)CC2)C(=O)Nc2cc(F)c(Cl)cc21 (centres undefined) |  |  |

| Activity [1] [%] | Ki ([2]; read-out: Ki) [nM] | Activity [4] [%] | Activity [5] [%] | Activity [7] | Stability [8] [%] | Ki ([2]; read-out: Log Ki (converted)) [nM] | Compound | minimal effective dose [3] [mg/kg] | minimal effective dose [6] [mg/kg] |
| --- | --- | --- | --- | --- | --- | --- | --- | --- | --- |
|  | 5.97 | 0 |  |  |  |  | CCC1(CCCCN2CCN(c3ccc(Cl)cc3)CC2)C(=O)Nc2c(Cl)cc(F)cc21 (centres undefined) | > 20 |  |
|  | 8.27 | 18 |  |  |  |  | CCC1(CCCCN2CCN(c3cccc(Cl)c3)CC2)C(=O)Nc2ccc(Cl)cc21 (centres undefined) | > 20 |  |
|  |  |  |  |  |  | 2.14 | COc1ccccc1N1CCN(CCCCC23CCCc4cccc(c42)NC3=O)CC1 (centres undefined) |  |  |
| 28 | 5.38 | 79 |  |  |  |  | CCC1(CCCCN2CCN(c3ccccc3OC)CC2)C(=O)Nc2ccccc21 (centres undefined) | 10 |  |
|  | 1.96 | 43 |  |  |  |  | O=C1Nc2ccc(F)cc2C1CCCCN1CCN(c2cccc(Cl)c2)CC1 (centres undefined) | > 20 |  |
|  | 4.75 | 31 |  |  |  |  | CCC1(CCCCN2CCN(c3cccc(Cl)c3)CC2)C(=O)Nc2c(Cl)cc(F)cc21 (centres undefined) | > 20 | > 10 |
|  | 5.3 | 11 |  |  |  |  | CCC1(CCCCN2CCC(c3ccc(F)cc3)CC2)C(=O)Nc2ccccc21 (centres undefined) | 20 | > 10 |
|  | 2.11 | 24 |  |  |  |  | CCC1(CCCCN2CCN(c3cccc(Cl)c3)CC2)C(=O)Nc2ccc(F)cc21 (centres undefined) | < 5 | > 10 |
|  | 10.1 | 5 |  |  | 76 |  | CCC1(CCCCN2CCN(c3ccc(Cl)cc3)CC2)C(=O)Nc2c(Cl)cc(Cl)cc21 (centres undefined) | < 5 | < 1 |
| 12 | 33.4 | 42 |  |  |  |  | CCC1(CCCCN2CCN(c3ccccc3)CC2)C(=O)N(C)c2ccccc21 (centres undefined) | 20 |  |
| 12 | 1.45 | 43 | > 95 | 20% |  |  | CCC1(CCCCCN2CCN(c3cccc(Cl)c3)CC2)C(=O)Nc2ccccc21 (centres undefined) | > 10 | > 10 |
| 0 | 0.6 | 14 |  |  |  |  | CCC1(CCCCN2CCN(c3ccc(F)c(Cl)c3)CC2)C(=O)Nc2ccccc21 (centres undefined) | > 20 |  |
|  | 3.4 | 6 |  |  | 40 |  | O=C1Nc2ccc(F)cc2C1CCCCN1CCN(c2ccc(F)cc2)CC1 (centres undefined) | > 10 |  |
| 3 | 25.4 | 24 |  |  |  |  | CCC1(CCCCN2CCN(c3ccc(OC)cc3)CC2)C(=O)Nc2ccccc21 (centres undefined) | > 20 |  |
| 11 | 0.67 | 37 |  |  |  |  | CCC1(CCCCN2CCN(c3cccc(Cl)c3)CC2)C(=O)Nc2cc(F)ccc21 (centres undefined) | > 20 |  |
| 9 | 0.49 | 40 | > 95 | 80% |  |  | O=C1Nc2ccccc2C1CCCCN1CCN(c2cccc(Cl)c2)CC1 (centres undefined) | < 5 | > 10 |
| 32 | 6.57 | 86 |  |  |  |  | CCC1(CCCCN2CCN(c3ccccc3OC)CC2)C(=O)N(Cc2ccccc2)c2ccccc21 (centres undefined) | > 20 |  |
| 0 | 0.66 | 11 | > 95 | 40% |  |  | CCC1(CCCCN2CCN(c3ccc(C)c(Cl)c3)CC2)C(=O)Nc2ccccc21 (centres undefined) | > 20 |  |
|  | 7.65 | 52 | > 95 |  |  |  | CCC1(CCCCN2CCc3ccccc3C2)C(=O)Nc2ccccc21 (centres undefined) | > 20 |  |

| Compound | Activity [1] [%] | Ki ([2]; read-out: Ki) [nM] | Activity [4] [%] | Activity [5] [%] | Activity [7] | Stability [8] [%] | Ki ([2]; read-out: Log Ki (converted)) [nM] | minimal effective dose [3] [mg/kg] | minimal effective dose [6] [mg/kg] |
| --- | --- | --- | --- | --- | --- | --- | --- | --- | --- |
| CCC1(CCCCN2CC=C(c3ccc(F)cc3)CC2)C(=O)Nc2ccccc21 (centres undefined) |  | 1.19 | 19 | > 95 |  |  |  | 20 |  |
| CCC1(CCCCN2CC=C(c3ccc(Cl)cc3)CC2)C(=O)Nc2ccccc21 (centres undefined) |  | 1.02 | 10 | > 95 | inactive |  |  | > 20 |  |
